This is a sample that favours compounds with a hit; in the whole collection about 1.7% have one here.
PABP FP inh = PABP poly(A) RNA binding inhibitors, primary screen, biochemical, fluorescence polarization, uHTS | inhibition, % at 35 µM | hit rate 1% among 290,000 | AID 2014, 2009;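 also: calls also rest on retests at 20 µM and on dose response follow-up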
Target sequence (P11940 whole entry, looked up): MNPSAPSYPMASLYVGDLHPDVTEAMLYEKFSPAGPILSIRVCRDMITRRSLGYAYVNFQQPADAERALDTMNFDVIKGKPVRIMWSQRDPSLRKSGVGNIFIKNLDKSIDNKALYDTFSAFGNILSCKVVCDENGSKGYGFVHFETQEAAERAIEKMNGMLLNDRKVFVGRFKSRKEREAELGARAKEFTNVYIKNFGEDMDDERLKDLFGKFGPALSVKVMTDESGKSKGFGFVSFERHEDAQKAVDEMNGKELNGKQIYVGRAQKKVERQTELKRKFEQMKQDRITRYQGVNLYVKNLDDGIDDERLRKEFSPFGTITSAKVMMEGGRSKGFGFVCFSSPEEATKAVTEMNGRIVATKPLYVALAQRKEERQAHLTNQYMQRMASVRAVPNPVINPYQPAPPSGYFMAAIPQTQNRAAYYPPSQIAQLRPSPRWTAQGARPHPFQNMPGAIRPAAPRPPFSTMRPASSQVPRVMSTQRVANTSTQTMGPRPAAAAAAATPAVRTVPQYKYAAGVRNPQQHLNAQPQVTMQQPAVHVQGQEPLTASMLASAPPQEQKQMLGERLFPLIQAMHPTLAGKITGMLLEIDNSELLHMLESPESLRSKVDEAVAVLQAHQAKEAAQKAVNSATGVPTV
eIF4H inh = human eIF4H binding inhibitors, primary screen, translation initiation inhibitor project, biochemical, uHTS, fluorescence polarization; Eukaryotic translation initiation factor 4H (Homo sapiens), Q15056; eIF4H fluorescence polarization binding assay; inhibition, % at 35 µM; hit rate 0.94% among 290,000; AID 2012, 2009;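 also: calls also rest on retests at 20 µM and on dose response follow-up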
PABP1 MLLE inh = inhibitors of PABP1 MLLE–PAM2 peptide binding, primary screen, biochemical, fluorescence polarization, FITC-PAM2, GST-MLLE. inhibition, % at 20 µM. AID 588489, 2011. Polyadenylate-binding protein 1 (Homo sapiens), P11940. hit rate 0.36% among 360,000; in the data active = inhibition above about 35%, passing the limit was not always enough
MT1-MMP act inh = blockers of MT1-MMP proenzyme processing, primary screen, HT1080 RFP-PRO-GFP cells, GFP/RFP fluorescence; Matrix metalloproteinase-14 (Homo sapiens), P50281; GFP/RFP ratio fluorescence, overnight; percent of plate control window, DMSO zero; GFP/RFP ratio change, % at 20 µM; hit rate 0.061% among 360,000; AID 651647, 2012;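 active = GFP/RFP ratio change of at least 30% with cell ATP level not reduced by more than half and red fluorescence within 50% of control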
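Assay system: HT1080 RFP-PRO-GFP cells. Benchmarks: DMSO vehicle wells and RFP-L50D-GFP reporter cell wells. Times: overnight cell settling, then overnight compound exposure, 37 °C, 5% CO2. Compound: 20 µM single dose, 1% DMSO. Read-out basis: GFP/RFP fluorescence ratio.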
SKN-1 inh = suppressors of acrylamide-induced Pgst-4::GFP reporter in worms, primary screen, SKN-1 inhibitor project, whole organism, uHTS, GFP/RFP fluorescence ratio, strain VP596; C. elegans VP596 Pgst-4::GFP/RFP ratio, 24 h; hit rate 0.49% among 360,000; inhibition, % at 21.8 µM;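 active = interference check ratio from 0.5 to 1.5 plus GFP to RFP signal ratio inhibition reaching or exceeding a fixed threshold, cut at about 30% in these data, passing the limit was not always enough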
Each line names hits and unclear results; the compound was inactive in the other large screens. Unless noted, no rule for the calls is given here.

O=C(NC(=S)NCCO)c1cn(-c2ccccc2)nc1-c1ccccc1	PABP1 MLLE inh 50
CCCn1c(N)c(C(=O)CSc2nnc(Cc3cccs3)n2C2CC2)c(=O)n(C)c1=O	none (no result: PABP FP inh, eIF4H inh)
COc1ccccc1NC(=O)CCN1CC(C)OC(C)C1 (stereo not given)	PABP FP inh active
Cc1ccc(-c2ccc(/C=N/NC(=S)Nc3ccccc3)o2)cc1[N+](=O)[O-]	PABP1 MLLE inh 38
CCc1ccc(CN(C)C(=O)C2CCC(=O)N(CCc3ccc(OC)cc3)C2)nc1 (stereo not given)	none
O=[N+]([O-])c1ccc(NN=Cc2cccc([N+](=O)[O-])c2)cc1	SKN-1 inh 38 (no result: PABP FP inh, eIF4H inh)
Cc1c(Cl)cccc1NC(=O)CC1NCCNC1=O (stereo not given)	SKN-1 inh 38
C=C1c2cccc(O)c2C(O)=C2C(=O)[C@]3(O)C(O)=C(C(N)=O)C(=O)[C@@H](N(C)C)[C@@H]3[C@@H](O)[C@H]12	PABP FP inh 110, eIF4H inh 107
Cc1cccc(N2CCN(C(=O)Cc3cn(C)c4ccccc34)CC2)c1C	PABP FP inh 84, eIF4H inh 112
Cc1ccc(NC(=O)CC2SC(=O)N(c3ccccc3)C2=O)cc1 (stereo not given)	PABP1 MLLE inh 45
Clc1ccc(-c2ccnc(-n3cccc3)n2)s1	SKN-1 inh 43
COc1cccc(-n2c(=O)c3cc(OC)c(OC)cc3n(CC(=O)Nc3cc(C)[nH]n3)c2=O)c1	none
CCOC(=O)/C=C1\SCC(=O)N1CC(O)CN1C(=O)CS/C1=C\C(=O)OCC	PABP FP inh 75, eIF4H inh inconclusive
Cc1c(C(=O)NCCC2=CCCCC2)oc2ccc(S(=O)(=O)N3CCOCC3)cc12	SKN-1 inh 37
Cc1ccc(C)c(S(=O)(=O)Nc2nc3ccc(S(N)(=O)=O)cc3s2)c1	none
COC(=O)c1cc(-c2cccc(OC)c2)n[nH]1	SKN-1 inh 37.1
O=C(NC(=S)N1CCOCC1)c1cn(-c2ccccc2)nc1-c1ccccc1	none (no result: PABP FP inh, eIF4H inh)
CC(=O)N1CCN(C(=O)COc2ccccc2C(=O)Nc2ccccc2)CC1	none
COCOCCn1cc(CN2CCS(=O)(=O)N(Cc3ccc(-c4cccc(CO)c4)cc3)C(C(C)C)C2=O)nn1 (stereo not given)	none (no result: PABP FP inh, eIF4H inh)
Oc1cccc(C(=S)N2CCC(Cc3ccccc3)CC2)c1	none
CC(C)NC(=O)c1cc(-c2ccc(Br)cc2)on1	none
CCN(CC)C(=O)Cn1cc(S(=O)(=O)CC(=O)Nc2ccc(F)cc2F)c2ccccc21	none
Cn1ncc(Cl)c1C(=O)N1CCN(c2ccc(F)cc2)CC1	none
CCOC(=O)C1CCN(C(=O)C2CCCN(c3ncnc4c3nc3n4CCCCC3)C2)CC1 (stereo not given)	none
CC1=C(C(=O)OC(C)C)C(c2ccc(Cl)cc2)n2c(s/c(=C\c3ccc(OCC(=O)O)cc3)c2=O)=N1 (stereo not given)	none
COc1ccc(Nc2nc(-c3ccc(OC)cc3)cs2)cc1	none
Cc1ccc(NC(=O)CC2SC3=NCCN3C2=O)cc1 (stereo not given)	PABP1 MLLE inh 44
COc1ccc(Cn2c3nc4ccccc4nc3c3c(=O)n(Cc4ccco4)c(C)nc32)cc1	PABP FP inh 36, eIF4H inh 54 (no result: PABP1 MLLE inh, MT1-MMP act inh, SKN-1 inh)
Nc1ccc2c(c1)C(=O)c1ccc(N)cc1-2	none (no result: PABP FP inh, eIF4H inh)
O=c1[nH][nH]c2c1C(c1ccc(F)cc1)OC(CCc1ccccc1)C2 (stereo not given)	none (no result: PABP FP inh, eIF4H inh, PABP1 MLLE inh)
NNC(=O)c1nc[nH]c1C(=O)Nc1ccccc1[N+](=O)[O-]	PABP FP inh 66, eIF4H inh 55
Cc1cc(C(=O)O)ccc1-c1ccc(/C=C2\NC(=O)N(Cc3ccc(F)cc3)C2=O)o1	PABP FP inh 67.9, eIF4H inh 80.7
O=C(O)c1ccc(COc2ccc3ccccc3c2/C=C2/NC(=O)N(Cc3ccc(F)cc3)C2=O)cc1	none
COCc1cc(=O)[nH]c(SCCS(=O)(=O)c2ccc(C)cc2)n1	none
Cc1ccc(N2C(=O)CC(Sc3ccccc3C(=O)O)C2=O)c([N+](=O)[O-])c1 (stereo not given)	PABP1 MLLE inh 38
COc1ccc(NC(=S)NC(NC(=O)c2cccc3ccccc23)C(Cl)(Cl)Cl)c([N+](=O)[O-])c1 (stereo not given)	none
CC(C)N1CCc2c(sc(NC(=O)c3ccc(S(=O)(=O)N4CCOCC4)cc3)c2C#N)C1	PABP FP inh 87.7, eIF4H inh 77.8
O=C1c2ccccc2C(=O)N1c1ccccc1	none (no result: PABP FP inh, eIF4H inh)
CCN1C(=S)SC(=O)C1=C1C=C(C)OC(C)=C1	PABP FP inh inconclusive, eIF4H inh inconclusive, SKN-1 inh 44
Fc1ccc(Cn2nnc(-c3ccc(Cl)cc3)n2)cc1	none
Cc1cc(C)c(NC(=O)CS(=O)CC(=O)Nc2ccc(N3CCOCC3)cc2)c(C)c1 (stereo not given)	SKN-1 inh 35
NC(=O)NC(=O)CSc1nc(C2CCCCC2)n(-c2ccccc2)n1	none
O=C(CSc1nc(N2CCOCC2)nc(N2CCOCC2)n1)Nc1cccc(C(F)(F)F)c1	none
Clc1ccc(-c2nc(Cc3ccccc3Cl)no2)cc1	none
COc1c(S(=O)(=O)N2CCCCC2)ccc2c(S(=O)(=O)N3CCCCC3)cccc12	none (no result: PABP FP inh, eIF4H inh)
COc1ccc2c(c1OC)C(=O)N1C2SC[C@H]1C(=O)NC1CCCC1 (stereo not given in full)	PABP1 MLLE inh 41
CN1/C(=C\C(=O)Nc2cccc(Cl)c2)C(C)(C)c2ccccc21	SKN-1 inh 50
CCc1cccc(NS(=O)(=O)c2ccc3c(c2)NC(=O)CC(=O)N3)c1	none
O=[N+]([O-])c1ccc(Nc2ccc(Cl)cc2)nc1	SKN-1 inh 39.0
COCCN(C(=O)COC(=O)c1cccnc1SC)c1c(N)n(Cc2ccccc2)c(=O)[nH]c1=O	none (no result: PABP FP inh, eIF4H inh)
Cc1ccc(N2C(=O)CC(Sc3ccccc3C(=O)O)C2=O)cc1 (stereo not given)	PABP1 MLLE inh 50
CC1CCCCN1c1nnc(NC(=O)c2cc(-c3ccc(Br)cc3)on2)s1 (stereo not given)	PABP FP inh active, eIF4H inh 87
c1ccc(Cn2nnc3c(NCCN4CCOCC4)ncnc32)cc1	SKN-1 inh 44
Cc1ccc(N(CC(=O)NCC2CCCO2)C(=O)CCC(=O)Nc2cc(C)on2)cc1 (stereo not given)	none
Cc1ccc(-c2nc3ncccn3c2NC2CCCCC2)o1	PABP FP inh 51, eIF4H inh 54
Cc1cccn2c(CNCC3OCCc4ccccc43)c(C(=O)N3CCCCC3)nc12 (stereo not given)	none
CC1=C/C(=C/N(C)c2ccccc2)C(=O)S1	PABP FP inh 67, eIF4H inh 52
O=[N+]([O-])c1cc(CN2CCCC2)ccc1Sc1ccc(Cl)cc1	SKN-1 inh 52
Cc1ccc(C(=O)NCCCNCCCN(C)C)cn1	PABP FP inh 59, eIF4H inh 68
CC1(C(=O)Nc2cccc(C(F)(F)F)c2)Cc2c(-c3ccc4c(c3)OCO4)ccnc2O1 (stereo not given)	none (no result: PABP FP inh, eIF4H inh)
O=c1nc2s/c(=C\c3ccco3)c(=O)n2nc1Cc1ccc(F)cc1	PABP FP inh 57.6, eIF4H inh 84.2
Nc1nnnn1-c1cccc([N+](=O)[O-])c1	none (no result: PABP FP inh, eIF4H inh)
C/C=C/C=C/C(=O)Nc1nccs1	none
O=C(NC(=S)N1CCCC1)c1ccccc1F	PABP1 MLLE inh 44 (no result: PABP FP inh, eIF4H inh)
Cc1cc(C(=O)CSc2nc3ccccc3o2)c(C)n1C1CC1	PABP FP inh 98, eIF4H inh 88
O=C(C1CCCN(Cc2ccccc2[N+](=O)[O-])C1)N1CCCCC1 (stereo not given)	none

From PubChem BioAssay
